In ChEMBL document CHEMBL1140315, “Design and synthesis of the first generation of novel potent, selective, and in vivo active (benzothiazol-2-yl)acetonitrile inhibitors of the c-Jun N-terminal kinase” (J Med Chem, 2005):

Columns and labels:
[1] = target: Mitogen-activated protein kinase 10 (Rattus norvegicus, UniProt P49187); experiment: Inhibition of rat c-Jun N-terminal kinase 3
[2] = system: Jurkat; experiment: Ability to inhibit IL-2 production induced with phorbol-12, myristate-13 acetate and ionomycin in Jurkat T cell at the concentration of 10 uM; type: functional; conditions: Homo sapiens
In short: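 Jurkat human T cell leukemia cells in RPMI 1640 with 10% heat-inactivated FCS, plated at 2 × 10⁵ cells/well. Compounds added in 0.1% DMSO and preincubated 30 min at 37 °C. Cells then stimulated with PMA + ionomycin (0.1 and 1 µM final) for 24 h at 37 °C. IL-2 in the supernatant measured by sandwich ELISA against a recombinant human IL-2 standard.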

[3] = Inhibition of p56 lck tyrosine kinase
[4] = Oral bioavailability in rat; type: ADME, organism-based; conditions: in vivo, read-out: Bioavailabiility
[5] = target: Tyrosine-protein kinase Blk (Homo sapiens, UniProt P51451); experiment: Inhibition of BLK; Range is 5-10
[6] = target: Ribosomal protein S6 kinase (P70S6K) (Homo sapiens, UniProt P23443+Q9UBS0); experiment: Inhibition of p70S6K; type: protein-complex assay
[7] = target: Mitogen-activated protein kinase 8 (Homo sapiens, UniProt P45983); experiment: Inhibition of c-Jun N-Terminal kinase 1
[8] = system: Mus musculus; experiment: Dose administered orally to decrease TNF alpha plasma level in mice; type: functional; conditions: po
In short: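 Groups of six mice. LPS endotoxin (O111:B4, 0.3 mg/kg) given i.p. 15 min later. Plasma TNF-α measured by ELISA in heparinized blood collected by decapitation. Data given as mean ± SEM, analysed by one-way ANOVA with Dunnett's t-test.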

[9] = target: MAP kinase-activated protein kinase 5 (Homo sapiens, UniProt Q8IW41); experiment: Inhibition of protein kinase PRAK
Sequence of MAP kinase-activated protein kinase 5 (Q8IW41 whole entry): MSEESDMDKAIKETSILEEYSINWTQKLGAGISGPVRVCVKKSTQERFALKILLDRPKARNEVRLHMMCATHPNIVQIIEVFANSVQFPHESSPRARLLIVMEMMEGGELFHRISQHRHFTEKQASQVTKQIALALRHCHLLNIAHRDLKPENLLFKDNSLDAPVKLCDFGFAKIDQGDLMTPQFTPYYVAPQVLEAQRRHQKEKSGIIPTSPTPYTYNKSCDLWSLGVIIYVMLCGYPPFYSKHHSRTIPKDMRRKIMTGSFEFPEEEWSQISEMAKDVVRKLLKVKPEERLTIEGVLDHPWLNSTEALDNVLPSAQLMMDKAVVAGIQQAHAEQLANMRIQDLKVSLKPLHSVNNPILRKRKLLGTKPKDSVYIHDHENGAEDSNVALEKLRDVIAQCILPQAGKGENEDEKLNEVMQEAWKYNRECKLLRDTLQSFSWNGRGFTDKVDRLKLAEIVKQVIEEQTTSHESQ

[10] = target: RAF proto-oncogene serine/threonine-protein kinase (Homo sapiens, UniProt P04049); experiment: Inhibition of RAF proto-oncogene serine/threonine protein kinase
[11] = target: Protein kinase C alpha type (Homo sapiens, UniProt P17252); experiment: Inhibition of protein kinase C alpha
[12] = target: Rho-associated protein kinase 2 (Homo sapiens, UniProt O75116); experiment: Inhibition of protein kinase ROCK2; Range is 5-10
[13] = target: RAC-alpha serine/threonine-protein kinase (Homo sapiens, UniProt P31749); experiment: Inhibition of AKT kinase
Sequence of RAC-alpha serine/threonine-protein kinase (P31749 whole entry): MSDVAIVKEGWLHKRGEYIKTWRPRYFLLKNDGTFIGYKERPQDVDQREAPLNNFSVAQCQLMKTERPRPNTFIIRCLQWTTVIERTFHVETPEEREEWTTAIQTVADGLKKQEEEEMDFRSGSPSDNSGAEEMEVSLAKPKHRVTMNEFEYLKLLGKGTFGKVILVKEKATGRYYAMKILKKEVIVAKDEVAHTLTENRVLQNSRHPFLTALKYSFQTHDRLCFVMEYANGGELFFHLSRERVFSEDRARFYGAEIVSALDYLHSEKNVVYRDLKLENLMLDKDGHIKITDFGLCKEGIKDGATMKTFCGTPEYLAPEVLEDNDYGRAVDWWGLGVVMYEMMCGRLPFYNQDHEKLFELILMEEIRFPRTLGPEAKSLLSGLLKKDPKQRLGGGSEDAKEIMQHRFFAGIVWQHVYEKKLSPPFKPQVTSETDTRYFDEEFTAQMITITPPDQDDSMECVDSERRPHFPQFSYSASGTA

[14] = target: Serine/threonine-protein kinase Chk1 (Homo sapiens, UniProt O14757); experiment: Inhibition of CHK1 kinase
[15] = target: Mitogen-activated protein kinase 14 (Homo sapiens, UniProt Q16539); experiment: Inhibition of MAP kinase p38 alpha
Sequence of Mitogen-activated protein kinase 14 (Q16539 whole entry): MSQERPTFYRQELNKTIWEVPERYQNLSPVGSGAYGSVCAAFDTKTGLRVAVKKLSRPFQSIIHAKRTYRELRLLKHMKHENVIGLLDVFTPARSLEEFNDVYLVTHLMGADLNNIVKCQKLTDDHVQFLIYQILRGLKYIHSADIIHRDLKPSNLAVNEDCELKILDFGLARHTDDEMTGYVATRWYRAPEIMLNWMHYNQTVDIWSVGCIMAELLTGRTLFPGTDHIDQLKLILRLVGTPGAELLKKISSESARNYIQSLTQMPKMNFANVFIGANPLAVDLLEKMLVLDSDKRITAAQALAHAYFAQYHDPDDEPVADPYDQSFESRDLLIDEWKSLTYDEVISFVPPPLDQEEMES

[16] = target: Inhibitor of nuclear factor kappa-B kinase subunit beta (Homo sapiens, UniProt O14920); experiment: Inhibition of IKKB kinase
Sequence of Inhibitor of nuclear factor kappa-B kinase subunit beta (O14920 whole entry): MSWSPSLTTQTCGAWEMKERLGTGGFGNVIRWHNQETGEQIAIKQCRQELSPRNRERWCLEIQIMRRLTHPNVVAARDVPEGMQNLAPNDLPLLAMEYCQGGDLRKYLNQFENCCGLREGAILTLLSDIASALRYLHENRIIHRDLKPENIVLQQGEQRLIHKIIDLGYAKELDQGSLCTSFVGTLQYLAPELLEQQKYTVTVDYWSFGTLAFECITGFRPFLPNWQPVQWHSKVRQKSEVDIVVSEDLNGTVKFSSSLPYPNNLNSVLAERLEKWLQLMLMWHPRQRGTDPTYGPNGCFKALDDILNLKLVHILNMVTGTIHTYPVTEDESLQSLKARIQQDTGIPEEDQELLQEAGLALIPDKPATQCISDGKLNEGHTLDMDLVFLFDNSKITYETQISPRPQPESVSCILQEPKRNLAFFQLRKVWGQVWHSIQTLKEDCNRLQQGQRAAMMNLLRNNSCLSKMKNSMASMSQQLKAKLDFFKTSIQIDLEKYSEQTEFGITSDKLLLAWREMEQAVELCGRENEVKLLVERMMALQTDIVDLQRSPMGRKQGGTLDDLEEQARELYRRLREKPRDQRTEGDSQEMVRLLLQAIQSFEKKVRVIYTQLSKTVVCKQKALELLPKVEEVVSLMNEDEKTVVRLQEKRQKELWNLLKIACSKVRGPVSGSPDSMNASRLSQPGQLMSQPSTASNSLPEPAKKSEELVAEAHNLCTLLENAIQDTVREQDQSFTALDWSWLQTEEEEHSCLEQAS

[17] = target: Proto-oncogene tyrosine-protein kinase Src (Homo sapiens, UniProt P12931); experiment: Inhibition of c-SRC tyrosine kinase
Sequence of Proto-oncogene tyrosine-protein kinase Src (P12931 2-536 limits assumed): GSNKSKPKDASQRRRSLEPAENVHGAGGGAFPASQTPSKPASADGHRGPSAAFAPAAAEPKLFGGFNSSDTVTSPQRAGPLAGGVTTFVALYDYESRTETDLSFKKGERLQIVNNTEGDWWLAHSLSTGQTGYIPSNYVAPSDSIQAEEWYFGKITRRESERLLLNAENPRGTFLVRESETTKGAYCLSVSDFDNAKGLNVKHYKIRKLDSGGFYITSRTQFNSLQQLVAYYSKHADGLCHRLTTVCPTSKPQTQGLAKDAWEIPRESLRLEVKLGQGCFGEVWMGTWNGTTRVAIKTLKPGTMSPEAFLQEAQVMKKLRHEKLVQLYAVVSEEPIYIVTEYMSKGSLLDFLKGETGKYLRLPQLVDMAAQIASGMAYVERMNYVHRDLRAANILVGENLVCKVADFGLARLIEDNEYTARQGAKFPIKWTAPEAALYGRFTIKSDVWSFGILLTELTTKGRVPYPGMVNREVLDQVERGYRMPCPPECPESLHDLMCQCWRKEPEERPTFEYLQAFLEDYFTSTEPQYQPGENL

[18] = Inhibition of PI3k-gamma
[19] = target: Dual specificity mitogen-activated protein kinase kinase 4 (Homo sapiens, UniProt P45985); experiment: Inhibition of Mitogen activated protein kinase kinase 4
Sequence of Dual specificity mitogen-activated protein kinase kinase 4 (P45985 whole entry): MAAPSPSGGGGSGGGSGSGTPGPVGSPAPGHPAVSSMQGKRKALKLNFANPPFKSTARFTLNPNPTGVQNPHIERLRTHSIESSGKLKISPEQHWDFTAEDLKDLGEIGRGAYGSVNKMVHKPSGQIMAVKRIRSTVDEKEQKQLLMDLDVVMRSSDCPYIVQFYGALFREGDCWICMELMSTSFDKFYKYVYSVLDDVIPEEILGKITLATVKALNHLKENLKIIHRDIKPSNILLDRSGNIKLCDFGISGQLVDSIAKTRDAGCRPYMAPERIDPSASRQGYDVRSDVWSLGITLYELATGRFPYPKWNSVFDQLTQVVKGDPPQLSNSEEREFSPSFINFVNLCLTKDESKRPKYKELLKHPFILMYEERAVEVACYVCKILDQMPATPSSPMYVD

[20] = target: Dual specificity mitogen-activated protein kinase kinase 6 (Homo sapiens, UniProt P52564); experiment: Inhibition of Mitogen activated protein kinase 6; Range is 5-10
[21] = target: Dual specificity mitogen-activated protein kinase kinase 7 (Homo sapiens, UniProt O14733); experiment: Inhibition of mitogen activated protein kinase kinase 7 beta
Sequence of Dual specificity mitogen-activated protein kinase kinase 7 (O14733 whole entry): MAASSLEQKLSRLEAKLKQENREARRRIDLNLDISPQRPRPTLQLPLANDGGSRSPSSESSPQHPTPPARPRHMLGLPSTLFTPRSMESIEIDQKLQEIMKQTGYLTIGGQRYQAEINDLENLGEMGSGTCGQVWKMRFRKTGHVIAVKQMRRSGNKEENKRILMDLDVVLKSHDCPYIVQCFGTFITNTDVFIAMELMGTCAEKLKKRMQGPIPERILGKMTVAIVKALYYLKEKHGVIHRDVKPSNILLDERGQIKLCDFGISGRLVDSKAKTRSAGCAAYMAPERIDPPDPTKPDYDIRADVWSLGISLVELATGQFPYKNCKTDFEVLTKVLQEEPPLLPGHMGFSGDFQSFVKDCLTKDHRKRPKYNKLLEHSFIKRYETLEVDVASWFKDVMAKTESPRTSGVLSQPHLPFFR

[22] = target: Serine/threonine-protein kinase Sgk1 (Homo sapiens, UniProt O00141); experiment: Inhibition of SGK; Range is 5-10
Sequence of Serine/threonine-protein kinase Sgk1 (O00141 whole entry): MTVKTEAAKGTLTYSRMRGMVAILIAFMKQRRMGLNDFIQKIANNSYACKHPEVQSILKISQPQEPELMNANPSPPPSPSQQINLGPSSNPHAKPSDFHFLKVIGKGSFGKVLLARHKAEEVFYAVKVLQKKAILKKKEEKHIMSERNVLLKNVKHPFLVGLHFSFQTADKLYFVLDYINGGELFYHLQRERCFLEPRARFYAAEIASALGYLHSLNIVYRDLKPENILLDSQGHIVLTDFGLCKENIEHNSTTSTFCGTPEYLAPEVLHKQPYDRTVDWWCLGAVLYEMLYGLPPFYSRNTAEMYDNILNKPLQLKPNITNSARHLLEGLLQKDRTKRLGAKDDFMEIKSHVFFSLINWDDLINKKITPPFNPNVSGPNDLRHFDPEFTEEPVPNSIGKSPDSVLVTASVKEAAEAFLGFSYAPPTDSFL

[23] = target: Dual specificity mitogen-activated protein kinase kinase 1 (Homo sapiens, UniProt Q02750); experiment: Inhibition of mitogen activated protein kinase kinase 1 (MEK1)
[24] = target: 3-phosphoinositide-dependent protein kinase 1 (Homo sapiens, UniProt O15530); experiment: Inhibitory concentration against PDK 1
[25] = target: Mitogen-activated protein kinase 9 (Homo sapiens, UniProt P45984); experiment: Inhibitory concentration against c-Jun N-Terminal kinase 2
[26] = target: Ribosomal protein S6 kinase alpha-5 (Homo sapiens, UniProt O75582); experiment: Inhibition of MSK-1 kinase; Range is 5-10
[27] = target: Mitogen-activated protein kinase 3 (Homo sapiens, UniProt P27361); experiment: Inhibition of ERK1 kinase
[28] = target: Cyclin-dependent kinase 2/cyclin A (Homo sapiens, UniProt P24941); experiment: Inhibition of CDK2/cyclin A; type: protein-complex assay
[29] = target: MAP kinase-activated protein kinase 2 (Homo sapiens, UniProt P49137); experiment: Inhibition of MAP kinase-activated protein kinase 2

Sequence of Mitogen-activated protein kinase 10 (P49187 whole entry): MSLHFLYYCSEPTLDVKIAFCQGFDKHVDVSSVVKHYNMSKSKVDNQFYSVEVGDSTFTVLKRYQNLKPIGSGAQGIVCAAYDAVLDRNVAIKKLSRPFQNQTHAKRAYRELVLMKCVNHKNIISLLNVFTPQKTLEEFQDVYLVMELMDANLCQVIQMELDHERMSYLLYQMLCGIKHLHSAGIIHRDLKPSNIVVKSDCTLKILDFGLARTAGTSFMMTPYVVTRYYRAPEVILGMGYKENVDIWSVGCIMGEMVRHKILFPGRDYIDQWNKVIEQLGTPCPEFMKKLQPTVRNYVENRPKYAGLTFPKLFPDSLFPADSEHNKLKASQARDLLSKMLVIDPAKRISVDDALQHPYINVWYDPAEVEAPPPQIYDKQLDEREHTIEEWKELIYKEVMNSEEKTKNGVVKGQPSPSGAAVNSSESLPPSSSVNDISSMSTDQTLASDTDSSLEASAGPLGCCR

Compound: CCCN(CCC)c1nccc(/C(C#N)=C2\Nc3ccccc3S2)n1
- IC50 [1]: > 5 µM

Compound: N#C/C(=C1/Nc2ccccc2S1)c1ccnc(N)n1
- IC50 [1]: 7.5 µM

Compound: N#C/C(=C1/Nc2ccccc2S1)c1ccnc(NCCc2ccc(O)cc2)n1
- IC50 [1]: 3.5 µM

Compound: N#C/C(=C1/Nc2ccccc2S1)c1ccnc(NCCc2ccc([N+](=O)[O-])cc2)n1
- IC50 [1]: 0.6 µM

Compound: Cn1cnc(CCNc2nccc(/C(C#N)=C3\Nc4ccccc4S3)n2)c1
- IC50 [1]: 0.065 µM

Compound: N#C/C(=C1/Nc2ccccc2S1)c1ccnc(NCCCN)n1
- IC50 [1]: 0.707 µM

Compound: N#C/C(=C1/Nc2ccccc2S1)c1ccnc(NN)n1
- IC50 [1]: 0.5 µM

Compound: N#C/C(=C1/Nc2ccccc2S1)c1ccncn1
- IC50 [1]: > 5 µM

Compound: N#C/C(=C1/Nc2ccccc2S1)c1ccnc(NCc2ccccc2)n1
- IC50 [1]: 6.5 µM

Compound: Cc1ccc(CCNc2nccc(/C(C#N)=C3\Nc4ccccc4S3)n2)cc1
- IC50 [1]: > 5 µM

Compound: CNCCCN(C)c1nccc(/C(C#N)=C2\Nc3ccccc3S2)n1
- IC50 [1]: 1.32 µM

Compound: N#C/C(=C1/Nc2ccccc2S1)c1ccnc(NCCN2CCCCC2)n1
- IC50 [1]: 3.74 µM

Compound: N#C/C(=C1/Nc2ccccc2S1)c1ccnc(NCCc2ccccc2)n1
- IC50 [1]: > 5 µM

Compound: CN(C)c1nccc(/C(C#N)=C2\Nc3ccccc3S2)n1
- IC50 [1]: 9.4 µM

Compound: Cc1cc(/C(C#N)=C2\Nc3ccccc3S2)nc(Cl)n1
- IC50 [1]: > 5 µM

Compound: COc1ccc(CCNc2nccc(/C(C#N)=C3\Nc4ccccc4S3)n2)cc1
- IC50 [1]: 3.08 µM

Compound: N#C/C(=C1/Nc2ccccc2S1)c1ccnc(NCCCn2ccnc2)n1
- inhibition at 10 µM [2]: 31%
- IC50 [1]: 0.147 µM

Compound: N#C/C(=C1/Nc2ccccc2S1)c1ccnc(N2CCNCC2)n1
- IC50 [1]: 6.6 µM

Compound: N#C/C(=C1/Nc2ccccc2S1)c1ccnc(NCCc2cccc(F)c2)n1
- IC50 [1]: 1.81 µM

Compound: N#C/C(=C1/Nc2ccccc2S1)c1ccnc(NCCc2ccc(S(N)(=O)=O)cc2)n1
- IC50 [1]: 0.041 µM

Compound: N#C/C(=C1/Nc2ccccc2S1)c1ccnc(NCCc2c[nH]cn2)n1
- inhibition at 10 µM [2]: 80%
- IC50 [1]: 0.08 µM

Compound: CN1/C(=C(/C#N)c2ccnc(Cl)n2)Sc2ccccc21
- IC50 [1]: > 5 µM

Compound: N#C/C(=C1/Nc2ccccc2S1)c1ccnc(NCCc2ccccc2F)n1
- inhibition at 10 µM [2]: 90%
- IC50 [1]: 0.273 µM

Compound: CN(C)CCCNc1nccc(/C(C#N)=C2\Nc3ccccc3S2)n1
- IC50 [1]: 1.64 µM

Compound: N#C/C(=C1/Nc2ccccc2S1)c1ccnc(NCc2nn[nH]n2)n1
- IC50 [1]: > 5 µM

Compound: N#C/C(=C1/Nc2ccccc2S1)c1ccnc(NCCn2cncn2)n1
- IC50 [1]: 0.397 µM

Compound: N#C/C(=C1/Nc2ccccc2S1)c1ccnc(NCc2cccnc2)n1
- inhibition at 10 µM [2]: 95%
- IC50 [1]: 0.337 µM

Compound: N#C/C(=C1/Nc2cc(C(F)(F)F)ccc2S1)c1ccnc(Cl)n1
- IC50 [1]: 0.993 µM

Compound: CCO/C(O)=C(\c1ccnc(Cl)n1)c1nc2ccccc2s1
- IC50 [1]: > 5 µM

Compound: CNc1nccc(/C(C#N)=C2\Nc3ccccc3S2)n1
- IC50 [1]: 0.95 µM

Compound: N#C/C(=C1/Nc2ccccc2S1)c1ccnc(Cl)n1
- inhibition at 10 µM [2]: 90%
- IC50 [1]: 0.25 µM

Compound: CN(C)CCNc1nccc(/C(C#N)=C2\Nc3ccccc3S2)n1
- IC50 [1]: 1.3 µM

Compound: N#C/C(=C1/Nc2ccccc2S1)c1cccc(Cl)n1
- IC50 [1]: > 5 µM

Compound: CCCN(CCCNc1nccc(/C(C#N)=C2\Nc3ccccc3S2)n1)C(=O)CC
- IC50 [1]: 1.34 µM

Compound: N#C/C(=C1/Nc2ccccc2S1)c1ccnc(NCCc2ccccn2)n1
- inhibition at 10 µM [2]: 60%
- IC50 [1]: 0.25 µM

Compound: N#C/C(=C1/Nc2ccccc2S1)c1ccnc(NCCc2ccc(F)cc2)n1
- inhibition at 10 µM [2]: 0%
- IC50 [1]: > 5 µM

Compound: N#C/C(=C1/Nc2ccccc2S1)c1ccnc(NCCc2cccnc2)n1.O=C(O)C(F)(F)F.O=C(O)C(F)(F)F
- IC50 [3]: > 10 µM
- bioavailability [4]: 38%
- IC50 [5]: 10 µM
- IC50 [6]: > 10 µM
- IC50 [7]: 0.15 µM
- ED50 [8]: 3 mg/kg
- inhibition at 10 µM [2]: 90%
- IC50 [9]: > 10 µM
- IC50 [10]: 1.2 µM
- IC50 [11]: > 10 µM
- IC50 [12]: 10 µM
- IC50 [13]: > 10 µM
- IC50 [14]: > 10 µM
- IC50 [15]: 4.8 µM
- IC50 [16]: > 10 µM
- IC50 [17]: 1.1 µM
- IC50 [18]: > 10 µM
- IC50 [19]: > 10 µM
- IC50 [20]: 10 µM
- IC50 [21]: > 10 µM
- IC50 [22]: 10 µM
- IC50 [23]: > 10 µM
- IC50 [24]: > 10 µM
- IC50 [25]: 0.22 µM
- IC50 [26]: 10 µM
- IC50 [27]: > 10 µM
- IC50 [28]: 1.4 µM
- IC50 [29]: > 10 µM

Compound: N#C/C(=C1/Nc2ccccc2S1)c1ccnc(NCCN)n1
- IC50 [1]: 1.49 µM

Compound: N#C/C(=C1/Nc2ccccc2S1)c1ccnc(NCCc2ccc(Cl)c(Cl)c2)n1
- IC50 [1]: > 5 µM

Compound: CN1CCN(c2nccc(/C(C#N)=C3\Nc4ccccc4S3)n2)CC1
- IC50 [1]: 6.8 µM

Compound: N#C/C(=C1/Nc2ccccc2S1)c1ccnc(NCCc2ccc(N)cc2)n1
- inhibition at 10 µM [2]: 80%
- IC50 [1]: 0.08 µM

Compound: N#C/C(=C1/Nc2ccccc2S1)c1ccnc(NCc2ccccn2)n1
- IC50 [1]: 0.65 µM

Compound: COCCNc1nccc(/C(C#N)=C2\Nc3ccccc3S2)n1
- IC50 [1]: 0.82 µM

Compound: N#C/C(=C1/Nc2ccccc2S1)c1ccnc(N2CCOCC2)n1
- IC50 [1]: 2.9 µM

Compound: N#C/C(=C1/Nc2ccccc2S1)c1ccnc(NCCN2CCOCC2)n1
- IC50 [1]: 0.76 µM

Compound: N#C/C(=C1/Nc2ccccc2S1)c1ccnc(NCc2ccncc2)n1
- IC50 [1]: 0.34 µM

Compound: N#C/C(=C1/Nc2ccccc2S1)c1ccnc(NCCc2ccc(Br)cc2)n1
- IC50 [1]: > 5 µM

Compound: Cn1cncc1CCNc1nccc(/C(C#N)=C2\Nc3ccccc3S2)n1
- inhibition at 10 µM [2]: 100%

Compound: N#C/C(=C1/Nc2ccccc2S1)c1ccnc(NCCO)n1
- IC50 [1]: 0.51 µM

Compound: N#C/C(=C1/Nc2ccccc2S1)c1ccnc(NCCn2ccc3ccccc32)n1
- IC50 [1]: 0.458 µM

Compound: CCCNc1nccc(/C(C#N)=C2\Nc3ccccc3S2)n1
- IC50 [1]: > 5 µM

Compound: N#C/C(=C1/Nc2ccccc2S1)c1cc(Br)nc(Cl)n1
- IC50 [1]: 0.35 µM

Compound: COC1CCN(c2nccc(/C(C#N)=C3\Nc4ccccc4S3)n2)CC1
- IC50 [1]: 7.2 µM

Compound: N#C/C(=C1/Nc2ccccc2S1)c1ccnc(NCCCO)n1
- IC50 [1]: 0.66 µM

Compound: N#C/C(=C1/Nc2ccccc2S1)c1ccnc(NCCCn2cccn2)n1
- IC50 [1]: 0.583 µM

Compound: N#CC(=C1Nc2ccccc2N1)c1nc(Cl)ncc1Br
- IC50 [1]: > 5 µM

Compound: N#C/C(=C1/Nc2ccccc2S1)c1ccnc(NCCCN2CCOCC2)n1
- IC50 [1]: 0.407 µM

Compound: CN1CCN(CCCNc2nccc(/C(C#N)=C3\Nc4ccccc4S3)n2)CC1
- inhibition at 10 µM [2]: 83%

Compound: N#C/C(=C1/Nc2ccccc2S1)c1ccnc(NCCc2cccc(Cl)c2)n1
- IC50 [1]: > 5 µM
